The test system of series [1] is EJ. Put plainly: Potentiation factor, ratio of IC50 for antiproliferative activity against human EJ138 cells preincubated for 1 hr with CYP null bactosomes to IC50 for antiproliferative activity against human EJ138 cells preincubated for 1 hr with human CYP1B1 expressing bactosomes. It counts as functional. A digest of the protocol: (§1)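 Potentiation factor = IC₅₀ in EJ138 given control (CYP null) bactosome extract ÷ IC₅₀ with the named CYP isoform extract. Extracts came from 1 h, 37 °C incubations of 50 μM compound with 20 pmol bactosomes plus 2 mM NADPH, 1 mM MgCl₂, Tris-HCl pH 7.4. Cells were exposed 96 h and read by MTT.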

Series [2] has as its system Cytochrome P450. Put plainly: Drug metabolism in human liver microsomes assessed as CYP-mediated metabolite M16 formation at 0.5 to 23.5 uM prewarmed for 5 mins followed by NADPH addition and measured after 30 mins by HPLC-fluorescence detector analysis. The note with it: 35 min, dose 0.5-23.5 µM. It counts as ADME. A general note: Microsomes from liver hold many membrane-bound enzymes, among them those of drug oxidation.

In series [3] the target is T1, Cytochrome P450 1A1 (Homo sapiens, UniProt P04798).
T1 sequence (P04798 whole entry): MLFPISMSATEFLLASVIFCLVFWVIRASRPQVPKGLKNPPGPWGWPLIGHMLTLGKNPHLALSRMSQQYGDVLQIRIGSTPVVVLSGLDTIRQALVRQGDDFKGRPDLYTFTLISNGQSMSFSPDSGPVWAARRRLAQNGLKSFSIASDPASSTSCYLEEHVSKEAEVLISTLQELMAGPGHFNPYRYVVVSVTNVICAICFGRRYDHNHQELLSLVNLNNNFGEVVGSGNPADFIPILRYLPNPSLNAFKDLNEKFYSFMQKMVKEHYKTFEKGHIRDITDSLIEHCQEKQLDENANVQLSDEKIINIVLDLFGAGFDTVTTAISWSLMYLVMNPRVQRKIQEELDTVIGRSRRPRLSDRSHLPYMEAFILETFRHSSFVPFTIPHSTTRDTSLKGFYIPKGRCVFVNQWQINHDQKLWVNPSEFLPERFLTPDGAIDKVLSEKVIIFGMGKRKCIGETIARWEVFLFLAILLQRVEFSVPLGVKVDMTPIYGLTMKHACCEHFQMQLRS
Kind of series: Drug metabolism assessed as recombinant human CYP1A1-mediated metabolite M4 with m/z 327.1 formation at 50 uM incubated for 1 hr in presence of reconstituted protein system by LC-MS analysis. It counts as ADME. The note with it: recombinant enzyme. A digest of the protocol:
(§2)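 Substrate (50 μM) incubated at 37 °C with human recombinant CYP1A1 in a reconstituted system: NADPH cytochrome P450 reductase, freshly prepared DLPC (240 μM), 100 mM potassium phosphate pH 7.4. Reaction was started with NADPH (1 mM final) and aliquots quenched into dichloromethane over 60 min. Metabolites were profiled by HPLC with photodiode array and ESI⁺ quadrupole MS.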

The target of series [4] is T1, Cytochrome P450 1A1. Put plainly: Drug metabolism assessed as human CYP1A1 expressed in bactosomes assessed as metabolite M2 with m/z 357.1 formation measured after 1 hr by LC-MS analysis. It counts as ADME. The following applies: recombinant enzyme.
The nature of series [5]: Drug metabolism in Wistar rat liver microsomes assessed as CYP-mediated metabolite M23 formation at 0.5 to 23.5 uM prewarmed for 5 mins followed by NADPH addition and measured after 30 mins by HPLC-fluorescence detector analysis. It counts as ADME. The following applies: 35 min, dose 0.5-23.5 µM.
In series [6] the test system is EJ. Kind of series: Potentiation factor, ratio of IC50 for antiproliferative activity against human EJ138 cells preincubated for 1 hr with CYP null bactosomes to IC50 for antiproliferative activity against human EJ138 cells preincubated for 1 hr with human CYP1A2 expressing bactosomes. It counts as functional. A digest of the protocol:
as §1

The subject of series [7] is CHO. Put plainly: Antiproliferative activity against chinese hamster CHO cells transfected with CYP1A1 assessed as inhibition of cell growth after 96 hrs by MTT assay. It counts as functional, cell-based. The note with it: Cricetulus griseus. A digest of the protocol: (§3)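 Cells kept as monolayers at 37 °C in 5% CO2: EJ-138 and RT112 in RPMI 1640 with 10% FBS, sodium pyruvate and 2 mM L-glutamine; CHO and CHO-1A1 in DMEM. Compounds were taken from DMSO stocks into medium over 0.001–100 μM, with final DMSO ≤0.1%. Exposure lasted 96 h, then MTT read-out. IC50 values are mean ± SD of at least three independent assays.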
On the technique in general: Formazan colour is commonly taken as a measure of viable cells.

In series [8] the test system is EJ. Put plainly: Antiproliferative activity against human EJ138 cells deficit in CYPs assessed as inhibition of cell growth after 96 hrs by MTT assay. It counts as functional, cell-based. An outline of the steps: as §3
Series [9] deals with T1, Cytochrome P450 1A1. Put plainly: Drug metabolism assessed as human CYP1A1 expressed in bactosomes assessed as metabolite M3 with m/z 339.1 formation measured after 1 hr by LC-MS analysis. It counts as ADME. The note with it: recombinant enzyme.
In series [10] the test system is EJ. Kind of series: Antiproliferative activity against human EJ138 cells assessed as inhibition of cell growth preincubated for 1 hr with CYP null bactosomes measured after 96 hrs by MTT assay. It counts as functional, cell-based. An outline of the steps:
(§4)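 Compound (50 μM) incubated 1 h at 37 °C with 20 pmol CYP bactosomes (CYP null, 1A1, 1A2, 1B1 or 3A4) in 2 mM NADPH, 1 mM MgCl₂, Tris-HCl pH 7.4. Metabolites were extracted with acetonitrile, centrifuged, and the supernatant dried and taken up in DMSO. EJ138 cells were exposed 96 h and growth read by MTT assay.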

For series [11], the target named is T1, Cytochrome P450 1A1. Kind of series: Drug metabolism assessed as recombinant human CYP1A1-mediated metabolite M3 with m/z 339.1 formation at 50 uM incubated for 1 hr in presence of reconstituted protein system by LC-MS analysis. It counts as ADME. The note with it: recombinant enzyme. A digest of the protocol:
as §2

In series [12] the test system is EJ. Put plainly: Antiproliferative activity against human EJ138 cells assessed as inhibition of cell growth preincubated for 1 hr with human CYP1B1 expressing bactosomes measured after 96 hrs by MTT assay. It counts as functional, cell-based. A digest of the protocol:
as §4

Series [13] addresses T1, Cytochrome P450 1A1. Put plainly: Drug metabolism assessed as recombinant human CYP1A1-mediated metabolite M5 with m/z 355.1 formation at 50 uM incubated for 1 hr in presence of reconstituted protein system by LC-MS analysis. It counts as ADME. The following applies: recombinant enzyme. An outline of the steps:
as §2

Series [14] in a line: Drug metabolism in Wistar rat liver microsomes assessed as CYP-mediated metabolite M16 formation at 0.5 to 23.5 uM prewarmed for 5 mins followed by NADPH addition and measured after 30 mins by HPLC-fluorescence detector analysis. It counts as ADME. The following applies: 35 min, dose 0.5-23.5 µM.
Series [15] relates to EJ. Put plainly: Antiproliferative activity against human EJ138 cells assessed as inhibition of cell growth preincubated for 1 hr with human CYP3A4 expressing bactosomes measured after 96 hrs by MTT assay. It counts as functional, cell-based. An outline of the steps: as §4

The IC50 is the point on the concentration scale where inhibition reaches its midpoint. Turning to `COc1ccc2[nH]c(C(=O)N3CC(CCl)c4ccccc43)cc2c1` (stereo not given), the “Ratio IC50” value in series [1] was 1.3; in series [6] it was 9.1. The Drug metabolism result in series [2], in series [3], in series [4], in [5], in series [9] and in series [11] was “Metabolite_Detected” throughout. Further, the Drug metabolism result in series [13] and in [14] was “Metabolite_Detected” each time. For the same compound, the IC50 in series [7] is 1.2 µM; in series [8] it was 15 µM; in series [10], 17.2 µM; in series [12], 13.5 µM; in series [15] it was 19.8 µM.

The record behind these values is ChEMBL document CHEMBL4819117, “Probing cytochrome P450 (CYP) bioactivation with chloromethylindoline bioprecursors derived from the duocarmycin family of compounds” (Bioorg Med Chem, 2021).
